Source: PubChem
Shown are actives, neighbours in structure and some others; about 1.4% of the full set was active somewhere.
UBC9 SUMO inh: blocks human SUMOylation mediated by UBC9 | inhibition, % at 35 µM | AID 2006 | 0.36% of 290,000 active | HTRF SUMOylation assay, SAE1/SAE2 + UBC9, in vitro; in the data active = inhibition above about 50%, passing the limit was not always enough
Target sequence (P63279 whole entry, looked up): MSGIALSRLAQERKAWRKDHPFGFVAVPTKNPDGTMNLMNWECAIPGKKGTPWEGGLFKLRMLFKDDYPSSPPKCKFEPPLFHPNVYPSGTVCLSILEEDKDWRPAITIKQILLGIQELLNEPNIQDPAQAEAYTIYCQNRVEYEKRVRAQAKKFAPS
UCH37 inh: human UCH37 deubiquitinating enzyme inhibition; Q9Y5K5; purified proteasome/UCH37, Ub-AMC cleavage fluorescence; inhibition, % (test concentration not listed); 0.33% of 330,000 active;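 active = mean inhibition over replicate wells above about 20%, limit read from the data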;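 note: 0% = compound-free wells with enzyme and 100% = wells lacking proteasome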
Target sequence (Q9Y5K5 whole entry, looked up): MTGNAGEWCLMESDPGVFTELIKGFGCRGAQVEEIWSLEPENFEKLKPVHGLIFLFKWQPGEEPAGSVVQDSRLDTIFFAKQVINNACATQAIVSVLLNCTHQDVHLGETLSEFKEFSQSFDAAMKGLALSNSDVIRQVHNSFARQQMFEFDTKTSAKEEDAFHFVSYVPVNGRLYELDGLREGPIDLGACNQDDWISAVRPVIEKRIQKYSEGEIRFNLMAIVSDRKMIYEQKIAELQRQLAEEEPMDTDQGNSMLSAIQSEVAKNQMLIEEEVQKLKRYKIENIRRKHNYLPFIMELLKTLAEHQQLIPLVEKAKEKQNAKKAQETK
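Signal – fluorescence, ex 355 nm, em 460 nm · System – Proteasome-bound UCH37 · Input – 0.15 nM proteasome as dispensed · Timing – 30 min preincubation with enzyme, 25 min cleavage at room temperature · Read-out basis – percent inhibition of cleavage signal versus uninhibited and no-proteasome wells · Medium – Tris-HCl pH 7.4 with ATP-MgCl2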
Neddylation inh: inhibitors of human cullin neddylation; P61081+Q13564; TR-FRET cullin neddylation, biochemical; inhibition, % at 25 µM; 0.58% of 360,000 active; AID 651699; in the data active = inhibition above about 36%
Fh CTSL1 inh: counter-screen for PFM18AAP inhibitors: inhibitors of F. hepatica cathepsin L1 | 0.49% of 300,000 active | inhibition, % at 5.96 µM | recombinant F. hepatica cathepsin L1, Z-Leu-Arg-MCA fluorescence | AID 1906;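 active = inhibition above the mean of all tested compounds plus 3 SD, set per screening campaign, cut at about 17% in these data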;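 note: 0% = plate median of test compound wells and 100% = 1 µM Z-Phe-Ala-diazomethylketone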
Neddyl conf: cullin neddylation inhibition, confirmation. shares compounds with Neddylation inh. TR-FRET cullin neddylation biochemical assay. calls only at 25 µM. 13% of 1,800 active; in the data active = inhibition above about 40%;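 note: neddylation substrate is the cullin 1 ring ligase complex with SKP2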
The depositor's hits bear a star; i = inactive; / = no result given; + = active, no number.

SMILES	UBC9 SUMO inh	UCH37 inh	Neddylation inh	Fh CTSL1 inh	Neddyl conf
COc1cc(C=Nn2c(-c3cc(C)[nH]n3)n[nH]c2=S)cc(OC)c1OC	/	3	/	/	/
CCOc1ccccc1CNc1ccc(N2CCOCC2)c(C(=O)O)c1	30	-17	41*	-1	i
CCN(C(=S)Nc1cccnc1)c1ccccc1	-4	1	-3	-4	/
O=C(NNC(=O)c1csc(-c2cnccc2C(F)(F)F)n1)c1ccc(C(F)(F)F)cc1	-13	3	42*	23*	i
Cc1ccc2nc3c(cc(C(=O)NCc4ccco4)c(=N)n3Cc3ccco3)c(=O)n2c1	74*	-20	56*	19*	i
CN1C(=O)C(O)(CC(=O)/C=C/C=C/c2ccccc2)c2ccccc21 (stereo not given)	-5	5	6	32*	/
O=C(NN=C1CCN(Cc2ccccc2)CC1)c1ccccc1O	19	-8	19	1	/
CC(=NNC(=O)c1cc(C)nc2ccccc12)c1ccccn1	/	1	/	/	/
COc1cc(C=NNc2ccc(Cl)c(C(=O)O)c2)ccc1OC(=O)c1cccs1	/	9	/	/	/
COc1ccc(/C(C)=N/NC(=O)c2ccc(CSc3cccc4cccnc34)cc2)cc1OC	-3	/	46*	-8	i
CC(=O)Nc1ccc(S(=O)(=O)N(C)CC(=O)NN=Cc2ccc(C(=O)O)cc2)cc1	/	2	/	/	/
COc1cc(OC)c(OC)cc1C=NNc1ccc(Cl)nn1	/	8	/	/	/
CC(C)N(C(=O)Nc1ccc2nsnc2c1)C(C)C	100*	-23	/	114*	/
Nc1c(C(=O)Nc2ccccc2)c2nc3ccccc3nc2n1CCCN1CCOCC1	-24	-26	57*	6	+
CCOC(=O)C(=O)NN=Cc1cccc(Br)c1	/	0	/	/	/
O=C(CCCc1c[nH]c2ccccc12)N1CCN(c2ccc(N3CCOCC3)nn2)CC1	8	-54	44*	-4	+
COc1cc(/C=C(\C#N)c2nc3ccc(C)cc3[nH]2)cc([N+](=O)[O-])c1O	9	24*	-60	/	/
CC(OC(=O)c1snc(C(=O)NC2CCCCC2)c1N)C(=O)NC(C)(C)C (stereo not given)	10	-94	40*	0	+
Cn1cncc1C#Cc1ccc2cc(CCO)oc(=O)c2c1	/	3	37*	/	i
Cc1ccc(S(=O)(=O)NN=Cc2cn(C)nc2C)cc1	/	2	/	/	/
CCc1ccc(OCC(=O)NN=Cc2ccc(OS(=O)(=O)c3ccc(C)cc3)c(OC)c2)cc1	/	2	/	/	/
CCCNC(=O)c1oc2ccc3c(c2c1C)C=CC(C)(C)O3	4	-3	40*	0	i
CCOC(=O)c1ccc2ncc(C(=O)OCC)c(NCCN3CCOCC3)c2c1	14	2	6	-1	/
CCCN1CCN(C(=O)Cn2ncc3c([nH]c4ccc(C)cc43)c2=O)CC1	11	-22	45*	2	i
O=C(NC(Cc1c[nH]c2ccccc12)C(=O)NN=Cc1cccnc1)c1cccs1 (stereo not given)	/	4	/	/	/
SMILES	UBC9 SUMO inh	UCH37 inh	Neddylation inh	Fh CTSL1 inh	Neddyl conf
COc1cccc(C=NNC(=O)c2cnn(-c3ccccc3)c2N)c1	/	4	/	/	/
Nc1ncnc2c1ncn2[C@@H]1O[C@H](COP(=O)(O)O)[C@@H](O)[C@H]1O	62*	0	49*	6	+
C=CCN1C(=O)C(CC(=O)O)S/C1=N/N=C/c1ccc(N(CC)CC)cc1 (stereo not given)	/	/	43*	/	+
CC(=NNc1ccc(Cl)cc1)C(=NO)C(=O)Nc1ccccc1	/	0	/	/	/
CCc1cc(-c2ccc3c(c2)COc2c4ccccc4nn2-3)on1	/	4	43*	1	i
CCCCCCCC(=O)N/N=C(\C)c1ccc(O)cc1O	7	/	42*	3	i
COC(=O)c1cc2c(ccn2-c2ccc(F)cc2)n1CC(=O)OC(C)C	-4	-4	43*	-1	i
COc1ccc(NC(=O)Cn2nnc(C(=O)Nc3ccc(F)c(Cl)c3)c2N)cc1OC	40	1	10	-3	/
CC1(C)Cc2c(c(-c3ccco3)nc3sc4c(NCCN5CCOCC5)ncnc4c23)CO1	29	-20	51*	5	i
COc1ccccc1N1C(=O)C(Cl)=C(Nc2ccccc2O)C1=O	24	/	-16	/	/
Cc1ccn2c(=O)c(C(=O)NC3CCCCC3C)c(O)nc2c1 (stereo not given)	/	-65	44*	1	i
Cc1c(NC(=O)C2CC(c3ccc(F)cc3)=NO2)c(=O)n(-c2ccccc2)n1C (stereo not given)	12	4	4	0	/
O=[N+]([O-])c1cc(C=NO)ccc1Sc1ccccc1	/	-1	/	/	/
Cc1ccc(C(O)c2ncc(-c3ccccc3C)[nH]2)cc1F (stereo not given)	/	/	-5	/	/
C/C(=C\C(=S)Nc1ccccc1)Nc1cccc2ccccc12	91	-61	46*	-5	/
C=CCNc1ncnc2c1cnn2-c1cccc(C)c1	15	5	/	-2	/
Oc1oc(-c2ccccc2)nc1C=Nc1nccs1	/	1	/	/	/
Cc1ccc(-c2cc3nc(-c4ccccc4)cc(N4CCC5(CC4)OCCO5)n3n2)cc1	-11	-104	/	5	/
NC(=NOC(=O)c1ccc(Cl)cc1[N+](=O)[O-])c1cccnc1	/	4	/	/	/
Cc1cc(C)n(CC(=O)NC2C(=O)N3C(C(=O)O)=C(CSc4nnc(C)s4)CSC23)n1 (stereo not given)	9	2	-4	2	/
CC(=NN1CCN(c2ccc(Cl)cc2)CC1)c1ccco1	/	1	/	/	/
COc1ccc(N=C2NC(=O)CS2)c([N+](=O)[O-])c1	10	4	-14	-1	/
CC(=O)ON=C(c1nonc1N)N(C)C	/	3	/	/	/
COc1ccccc1Nc1ccc2c(O)cc(S(=O)(=O)O)cc2c1	/	-10	46*	/	/
Cc1ccc2nc(NCCCN3CCOCC3)c(C=NCCCN3CCOCC3)c(=O)n2c1	5	-22	42*	/	i
SMILES	UBC9 SUMO inh	UCH37 inh	Neddylation inh	Fh CTSL1 inh	Neddyl conf
Cc1c(OCc2nn[nH]n2)ccc2c3c(c(=O)oc12)CCC(C)C3 (stereo not given)	20	-94	47*	0	i
Cc1nn(-c2ccccc2)c(N2CCCC2)c1/C=N/NC(=O)c1ccccc1O	3	/	45*	0	i
O=C(NN=C/C(Cl)=C/c1ccccc1)c1ccc2c(c1)OCO2	/	0	/	/	/
Cc1cc(C)cc(N=Cc2c(O)c3ccccc3oc2=O)c1	-3	-480	/	1	/
CCS(=O)(=O)Nc1ccc(-c2nnc(SCC(=O)OC)o2)cc1	5	5	5	0	/
CCOC(=O)C1(CCC(C)=NNC(N)=O)CC(C)(C)OC1=O (stereo not given)	/	3	/	/	/
Nc1c(Cl)cc(Cl)cc1C(=O)OCC(=O)N1CCCC1=O	/	-270	47*	-4	i
COc1cc(OC)c(C=NNC(=O)c2ccc(NC(C)=O)cc2)cc1Br	/	-19	/	/	/
CC(=O)Nc1ccc(C(=O)NN=Cc2ccccc2OCc2ccccc2)cc1	/	2	/	/	/
